Experimental findings from ChEMBL document CHEMBL1765003, “Discovery of (1S,2R,3R)-2,3-dimethyl-2-phenyl-1-sulfamidocyclopropanecarboxylates: novel and highly selective aggrecanase inhibitors” (J Med Chem, 2011) are described below.

The target of series [1] is Cytochrome P450 2C19 (Homo sapiens, UniProt P33261). Briefly: Inhibition of CYP2C19 at up to 50 uM. In kind it is ADME.
For series [2], the target named is Disintegrin and metalloproteinase domain-containing protein 17 (Homo sapiens, UniProt P78536). Briefly: Inhibition of human recombinant TACE after 60 mins by fluorescence plate reader. The method in brief:
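rh-TACE at 80 ng/mL with 10 μM MCA-Pro-Leu-Ala-Gln-Ala-Val-Dpa-Arg-Ser-Ser-Ser-Arg-NH₂, in 100 mM Tris-HCl pH 7.5, 150 mM NaCl, 10 mM CaCl₂, 0.05% Brij-35. Inhibitor preincubated for 15 min at 25 °C. Fluorescence (ex 325/em 405 nm) read at 60 min. IC50 from three linear-range points; mean of ≥2.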

For series [3], the target named is T1, A disintegrin and metalloproteinase with thrombospondin motifs 5 (Homo sapiens, UniProt Q9UNA0).
T1 sequence (Q9UNA0 whole entry): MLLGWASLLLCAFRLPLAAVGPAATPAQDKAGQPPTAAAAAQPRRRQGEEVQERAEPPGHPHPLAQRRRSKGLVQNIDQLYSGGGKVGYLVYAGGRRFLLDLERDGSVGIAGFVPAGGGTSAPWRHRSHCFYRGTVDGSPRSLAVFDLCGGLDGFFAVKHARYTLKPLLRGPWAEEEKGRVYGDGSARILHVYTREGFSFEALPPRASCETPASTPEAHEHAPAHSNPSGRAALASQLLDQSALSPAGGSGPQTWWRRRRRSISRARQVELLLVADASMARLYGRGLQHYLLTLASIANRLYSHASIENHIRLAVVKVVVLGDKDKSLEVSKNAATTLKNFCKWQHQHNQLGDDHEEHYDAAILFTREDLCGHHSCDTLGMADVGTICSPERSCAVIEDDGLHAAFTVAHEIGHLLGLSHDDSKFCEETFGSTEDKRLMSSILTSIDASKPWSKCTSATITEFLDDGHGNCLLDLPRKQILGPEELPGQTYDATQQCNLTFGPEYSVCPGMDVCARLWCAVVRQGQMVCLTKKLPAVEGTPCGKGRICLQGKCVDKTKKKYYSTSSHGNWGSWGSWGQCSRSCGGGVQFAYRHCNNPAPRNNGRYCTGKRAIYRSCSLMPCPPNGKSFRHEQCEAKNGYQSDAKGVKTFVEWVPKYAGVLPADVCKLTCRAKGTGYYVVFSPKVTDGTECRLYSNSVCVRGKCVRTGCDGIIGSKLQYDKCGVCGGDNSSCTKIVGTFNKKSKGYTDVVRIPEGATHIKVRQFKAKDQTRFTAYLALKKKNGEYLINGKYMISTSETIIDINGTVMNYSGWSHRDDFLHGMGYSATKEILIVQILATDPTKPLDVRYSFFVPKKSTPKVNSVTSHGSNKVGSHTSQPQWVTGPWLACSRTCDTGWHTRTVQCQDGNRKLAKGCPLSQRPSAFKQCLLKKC
Kind of series: Inhibition of human recombinant aggrecanase 2 after 150 mins by fluorescence plate reader.

In series [4] the target is T2, A disintegrin and metalloproteinase with thrombospondin motifs 4 (Homo sapiens, UniProt O75173).
T2 sequence (O75173 whole entry): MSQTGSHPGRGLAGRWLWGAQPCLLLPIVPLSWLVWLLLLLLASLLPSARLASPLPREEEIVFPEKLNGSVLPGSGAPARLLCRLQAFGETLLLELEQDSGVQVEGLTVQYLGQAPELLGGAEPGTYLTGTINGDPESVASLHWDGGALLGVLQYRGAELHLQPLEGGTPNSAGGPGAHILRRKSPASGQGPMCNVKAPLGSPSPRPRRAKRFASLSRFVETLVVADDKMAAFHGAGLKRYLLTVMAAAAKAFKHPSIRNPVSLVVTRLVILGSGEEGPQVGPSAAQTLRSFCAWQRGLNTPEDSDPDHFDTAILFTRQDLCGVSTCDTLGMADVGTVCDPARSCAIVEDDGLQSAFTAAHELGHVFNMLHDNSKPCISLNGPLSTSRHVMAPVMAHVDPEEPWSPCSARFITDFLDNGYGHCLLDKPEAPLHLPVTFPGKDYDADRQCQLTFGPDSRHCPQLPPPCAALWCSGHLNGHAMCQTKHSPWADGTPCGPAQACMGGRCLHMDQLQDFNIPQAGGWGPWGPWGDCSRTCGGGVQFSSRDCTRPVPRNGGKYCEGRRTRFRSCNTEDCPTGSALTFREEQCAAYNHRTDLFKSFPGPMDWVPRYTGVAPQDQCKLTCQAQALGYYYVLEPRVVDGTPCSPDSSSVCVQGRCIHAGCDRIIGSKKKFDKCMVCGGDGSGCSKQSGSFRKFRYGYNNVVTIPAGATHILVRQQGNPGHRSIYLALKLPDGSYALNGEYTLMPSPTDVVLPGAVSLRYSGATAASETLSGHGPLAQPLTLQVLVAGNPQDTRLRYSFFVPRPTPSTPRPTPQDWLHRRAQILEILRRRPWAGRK
Briefly: Inhibition of human recombinant aggrecanase 1 after 150 mins by fluorescence plate reader.

Series [5] concerns the target Cytochrome P450 2D6 (Homo sapiens, UniProt P10635). Briefly: Inhibition of CYP2D6 at up to 50 uM. In kind it is ADME.
The target in series [6] is T3, Cytochrome P450 2A6 (Homo sapiens, UniProt P11509).
T3 sequence (P11509 whole entry): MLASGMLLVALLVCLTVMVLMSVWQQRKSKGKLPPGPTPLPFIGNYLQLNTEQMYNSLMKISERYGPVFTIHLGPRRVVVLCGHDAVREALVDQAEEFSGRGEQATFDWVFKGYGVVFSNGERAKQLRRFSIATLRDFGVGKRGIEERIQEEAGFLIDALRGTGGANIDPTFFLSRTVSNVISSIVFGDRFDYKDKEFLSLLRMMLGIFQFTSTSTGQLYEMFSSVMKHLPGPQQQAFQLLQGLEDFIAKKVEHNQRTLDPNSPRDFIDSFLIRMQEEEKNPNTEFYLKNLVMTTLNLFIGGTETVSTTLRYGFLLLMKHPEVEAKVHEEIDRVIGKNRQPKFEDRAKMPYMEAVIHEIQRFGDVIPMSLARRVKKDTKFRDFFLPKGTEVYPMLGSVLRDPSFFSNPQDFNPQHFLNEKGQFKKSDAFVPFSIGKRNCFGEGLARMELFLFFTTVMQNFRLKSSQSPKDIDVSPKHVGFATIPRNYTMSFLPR
Briefly: Inhibition of CYP2A6 at up to 50 uM. Format: ADME.

A short description of series [7]: Half life in Sprague-Dawley rat at 10 mg/kg, po. The following applies: in vivo. Format: ADME, organism-based. On the set-up: dose 10 mg/kg, route oral.
Series [8] can be described thus: Oral bioavailability in Sprague-Dawley rat at 10 mg/kg. In kind it is ADME, organism-based. Conditions: Sprague-Dawley, in vivo; call rule not given here.
Series [9] has as its target Matrix metalloproteinase-9 (Homo sapiens, UniProt P14780). Kind of series: Inhibition of human recombinant MMP9 after 60 mins by fluorescence plate reader. The method in brief:
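rh-MMP-9 at 4 ng/mL with 10 μM MOCAc-Pro-Leu-Gly-Leu-A2pr(Dnp)-Ala-Arg-NH₂, in 100 mM Tris-HCl pH 7.5, 150 mM NaCl, 10 mM CaCl₂, 0.05% Brij-35. Enzyme and inhibitor preincubated for 15 min at 25 °C before substrate. Fluorescence (ex 325/em 405 nm) read at 60 min. IC50 from three linear-range points; ≥2 runs averaged.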

Cytochrome P450 2C19, sequence (P33261 whole entry, the tested form may be a part): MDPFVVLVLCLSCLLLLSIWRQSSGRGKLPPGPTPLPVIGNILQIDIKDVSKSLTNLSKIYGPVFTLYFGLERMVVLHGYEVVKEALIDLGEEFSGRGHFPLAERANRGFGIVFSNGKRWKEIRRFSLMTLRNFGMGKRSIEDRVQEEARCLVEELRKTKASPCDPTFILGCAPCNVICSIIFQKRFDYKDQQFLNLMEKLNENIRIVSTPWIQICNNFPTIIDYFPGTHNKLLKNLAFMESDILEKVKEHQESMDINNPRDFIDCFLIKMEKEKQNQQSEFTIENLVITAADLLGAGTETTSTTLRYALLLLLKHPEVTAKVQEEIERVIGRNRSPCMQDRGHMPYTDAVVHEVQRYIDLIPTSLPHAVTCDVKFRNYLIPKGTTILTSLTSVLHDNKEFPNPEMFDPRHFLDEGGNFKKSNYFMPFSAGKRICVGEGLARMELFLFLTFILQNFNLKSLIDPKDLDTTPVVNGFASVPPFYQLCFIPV
Cytochrome P450 2D6, sequence (P10635 whole entry): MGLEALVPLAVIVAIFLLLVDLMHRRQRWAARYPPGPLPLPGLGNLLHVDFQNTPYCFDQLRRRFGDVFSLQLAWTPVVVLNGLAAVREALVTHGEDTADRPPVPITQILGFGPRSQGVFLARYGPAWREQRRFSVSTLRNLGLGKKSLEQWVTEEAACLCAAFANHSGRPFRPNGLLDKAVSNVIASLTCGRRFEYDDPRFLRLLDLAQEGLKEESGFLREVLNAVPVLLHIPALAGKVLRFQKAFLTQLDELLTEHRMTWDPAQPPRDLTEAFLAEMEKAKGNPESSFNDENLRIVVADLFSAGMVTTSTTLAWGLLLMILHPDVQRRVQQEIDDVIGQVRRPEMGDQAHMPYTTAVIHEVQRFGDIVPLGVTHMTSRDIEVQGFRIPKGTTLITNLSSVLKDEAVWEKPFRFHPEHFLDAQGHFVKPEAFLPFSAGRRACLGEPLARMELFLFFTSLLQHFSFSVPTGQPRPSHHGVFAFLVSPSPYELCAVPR
Disintegrin and metalloproteinase domain-containing protein 17, sequence (P78536 whole entry, the tested form may be a part): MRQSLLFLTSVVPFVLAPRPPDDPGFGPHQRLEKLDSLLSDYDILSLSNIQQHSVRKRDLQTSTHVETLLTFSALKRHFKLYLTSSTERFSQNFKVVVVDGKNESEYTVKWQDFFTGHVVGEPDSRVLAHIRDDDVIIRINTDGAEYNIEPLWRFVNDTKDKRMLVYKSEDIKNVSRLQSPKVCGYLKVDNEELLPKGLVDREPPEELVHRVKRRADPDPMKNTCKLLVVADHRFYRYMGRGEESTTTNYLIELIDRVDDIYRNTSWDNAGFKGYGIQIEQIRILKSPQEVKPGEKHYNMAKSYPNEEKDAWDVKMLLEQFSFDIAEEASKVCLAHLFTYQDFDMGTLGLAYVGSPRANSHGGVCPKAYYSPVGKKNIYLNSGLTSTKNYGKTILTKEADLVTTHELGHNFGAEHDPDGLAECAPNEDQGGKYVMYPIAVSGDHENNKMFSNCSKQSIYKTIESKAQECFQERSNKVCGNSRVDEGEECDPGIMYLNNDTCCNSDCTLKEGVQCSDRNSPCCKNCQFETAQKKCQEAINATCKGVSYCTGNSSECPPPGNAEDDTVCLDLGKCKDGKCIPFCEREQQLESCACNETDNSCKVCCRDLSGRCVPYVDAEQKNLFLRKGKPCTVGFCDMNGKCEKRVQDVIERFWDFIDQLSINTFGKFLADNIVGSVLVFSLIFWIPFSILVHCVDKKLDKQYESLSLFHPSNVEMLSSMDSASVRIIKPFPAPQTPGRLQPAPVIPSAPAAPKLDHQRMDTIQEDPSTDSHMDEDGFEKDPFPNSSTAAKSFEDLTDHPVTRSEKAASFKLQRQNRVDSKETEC
Matrix metalloproteinase-9, sequence (P14780 whole entry): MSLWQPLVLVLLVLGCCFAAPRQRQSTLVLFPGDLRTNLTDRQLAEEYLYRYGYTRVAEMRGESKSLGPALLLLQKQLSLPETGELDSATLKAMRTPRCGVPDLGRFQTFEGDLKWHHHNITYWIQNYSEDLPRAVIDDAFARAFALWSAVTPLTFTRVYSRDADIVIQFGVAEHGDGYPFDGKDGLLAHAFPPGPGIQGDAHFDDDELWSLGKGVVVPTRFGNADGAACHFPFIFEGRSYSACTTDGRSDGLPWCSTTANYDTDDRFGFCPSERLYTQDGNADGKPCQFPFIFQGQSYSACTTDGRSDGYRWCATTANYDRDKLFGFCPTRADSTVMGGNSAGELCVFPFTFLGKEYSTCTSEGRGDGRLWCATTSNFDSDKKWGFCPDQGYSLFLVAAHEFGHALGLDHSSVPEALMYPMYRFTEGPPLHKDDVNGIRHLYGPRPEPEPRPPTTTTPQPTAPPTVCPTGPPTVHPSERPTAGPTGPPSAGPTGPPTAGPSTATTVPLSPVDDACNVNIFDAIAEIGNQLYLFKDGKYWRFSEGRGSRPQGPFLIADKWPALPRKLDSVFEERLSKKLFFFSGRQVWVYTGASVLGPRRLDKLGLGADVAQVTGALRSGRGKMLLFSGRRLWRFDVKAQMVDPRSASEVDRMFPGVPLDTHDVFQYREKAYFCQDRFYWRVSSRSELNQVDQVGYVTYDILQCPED

As for `C[C@@H]1[C@](C)(c2ccccc2)[C@]1(NS(=O)(=O)N1CCc2c(nc3cc(F)ccn23)C1)C(=O)O`, the “inhibition (INH)” value in [1], in [5] and in [6] was “Not Active” in each case. For the same molecule, the half-maximal inhibitory concentration (IC50) in [2] is above 10000 nM; in [3], 8.4 nM; in series [4], 23 nM; in series [9] it was above 10000 nM. This molecule also gave a half-life in [7] of 4 h. Besides, the bioavailability in series [8] came to 103%.

Broadly, the IC50 is the point on the concentration scale where inhibition reaches its midpoint. The half-life is how long it takes for the measured level to halve. A lower half-life goes with fast loss.
